Source: ChEMBL document CHEMBL1155025, “Xanthones from the botanical dietary supplement mangosteen (Garcinia mangostana) with aromatase inhibitory activity” (J Nat Prod, 2008)

How the values were obtained:
Aromatase [1] = target: T1, Aromatase (Homo sapiens, UniProt P11511); assay: Inhibition of aromatase over-expressed in human SKBR3 cells at 50 uM relative to control; assay type: cell-based; set-up: scale not given: the % may be the effect or the level left; settings: SK-BR-3, human; read-out: Activity
T1 sequence (P11511 whole entry): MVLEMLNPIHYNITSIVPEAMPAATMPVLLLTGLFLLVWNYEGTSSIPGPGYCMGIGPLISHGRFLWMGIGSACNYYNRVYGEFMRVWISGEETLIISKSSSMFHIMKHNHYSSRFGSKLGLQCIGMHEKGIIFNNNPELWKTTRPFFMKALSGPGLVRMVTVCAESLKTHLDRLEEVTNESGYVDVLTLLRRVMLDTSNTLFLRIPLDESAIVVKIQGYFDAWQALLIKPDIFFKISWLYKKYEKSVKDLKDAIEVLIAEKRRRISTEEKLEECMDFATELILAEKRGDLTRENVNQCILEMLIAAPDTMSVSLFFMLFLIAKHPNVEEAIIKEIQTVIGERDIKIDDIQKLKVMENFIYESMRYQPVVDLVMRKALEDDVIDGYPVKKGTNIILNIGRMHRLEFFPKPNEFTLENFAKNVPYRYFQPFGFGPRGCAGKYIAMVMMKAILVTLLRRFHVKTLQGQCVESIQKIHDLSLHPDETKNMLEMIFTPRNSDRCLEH
How it was run: (§1)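 SK-BR-3 human breast cancer cells overexpressing aromatase, treated in triplicate. 0.1% DMSO serves as negative control. Tritiated water formation is read as pmol 3H2O/h per 10^6 live cells and expressed as percent control activity versus DMSO.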

Aromatase [2] = target: T1, Aromatase; assay: Inhibition of aromatase over-expressed in human SKBR3 cells; assay type: cell-based, SK-BR-3
How it was run: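 SK-BR-3 human breast cancer cells overexpressing aromatase were treated in triplicate at various concentrations (screen at 50 µM), with 0.1% DMSO as negative control and 10 nM letrozole as positive control. Read-out was pmol 3H2O formed per hour per 10^6 live cells. Percent control activity was calculated versus DMSO.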

Aromatase [3] = target: T1, Aromatase; assay: Inhibition of aromatase in human placental microsomes; set-up: species or system Placenta
How it was run: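 Human term placental microsomes (50 µg, processed at 4 °C) incubated for 15 min at 37 °C with 100 nM [1β-3H]androstenedione in 0.1 M potassium phosphate pH 7.0, 5% propylene glycol, and NADPH-regenerating system. Quenched with CHCl3; 3H2O in aqueous layer counted by scintillation. IC50 derived from dose-response testing.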

Aromatase [4] = target: T1, Aromatase; assay: Inhibition of aromatase in human placental microsomes at 20 ug/ml relative to control; set-up: species or system Placenta; scale not given: the % may be the effect or the level left
How it was run: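 Radiometric placental microsome assay with samples at 20 µg/mL in DMSO, in triplicate. 100 nM [1β-3H]androstenedione, pH 7.0 phosphate buffer, 5% propylene glycol, and NADPH-regenerating system. Reaction started with 50 µg microsomes, run 15 min at 37 °C, and stopped with CHCl3. 3H2O counted; percent control activity taken relative to DMSO.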

SK-BR-3 = assay: Cytotoxicity against human SKBR3 cells assessed as survival by MTT assay relative to control; assay type: functional
How it was run: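 MTT viability assay in SK-BR-3 human breast cancer cells that overexpress aromatase. Cells exposed to samples in DMSO, with DMSO as negative control. Six replicates. Read-out is percent cell survival relative to the DMSO control. IC50 obtained from a concentration–response curve.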

Aromatase [5] = target: T1, Aromatase; assay: Inhibition of aromatase over-expressed in human SKBR3 cells at 10 nM relative to control; assay type: cell-based; set-up: scale not given: the % may be the effect or the level left; settings: SK-BR-3, human; read-out: Activity; how it was run: as §1

| Activity (Aromatase [4]) [%] | Compound | activity at 50 µM (Aromatase [1]) [%] | IC50 (Aromatase [3]) [µM] | further results |
| --- | --- | --- | --- | --- |
| 55.1 | COc1c(CC=C(C)C)c(O)c2c(=O)c3c(O)ccc(O)c3oc2c1CC=C(C)C | – | – | – |
| 52.6 | COc1c(O)cc2oc3cc(O)c4c(c3c(=O)c2c1CC=C(C)C)OC(C)(C)CC4 | – | – | – |
| 82.6 | CC(C)=CCc1c(O)c(CC=C(C)C)c2oc3c(O)cccc3c(=O)c2c1O [8-DEOXYGARTANIN] | – | – | – |
| 57.8 | COc1c(CC=C(C)C)c(O)c2c(=O)c3cccc(O)c3oc2c1CC=C(C)C [CUDRAXANTHONE G] | – | – | – |
| 75.9 | CC(C)=CCc1c(O)c(CC=C(C)C)c2oc3c(O)ccc(O)c3c(=O)c2c1O [GARTANIN] | – | – | – |
| – | N#Cc1ccc(C(c2ccc(C#N)cc2)n2cncn2)cc1 [LETROZOLE] | – | – | activity at 0.01 µM (Aromatase [5]): 7.4% |
| 78.8 | CC(C)=CCC/C(C)=C/Cc1c(O)cc2oc3c(O)cccc3c(=O)c2c1O [MANGOSTINONE] | – | – | – |
| 80.8 | CC(C)=CCC/C(C)=C/Cc1c(O)cc2oc3c(O)ccc(O)c3c(=O)c2c1O [SMEATHXANTHONE A] | – | – | – |
| 74.7 | CC(C)=CCc1c(O)cc2oc3c(CC=C(C)C)c(O)c4c(c3c(=O)c2c1O)C=CC(C)(C)O4 [TOVOPHYLLINE A] | – | – | – |

| Compound | Activity (Aromatase [4]) [%] | activity at 50 µM (Aromatase [1]) [%] | IC50 (Aromatase [3]) [µM] | further results |
| --- | --- | --- | --- | --- |
| CC(C)=CCc1c(O)cc2oc3cc(O)c(O)c(CC=C(C)C)c3c(=O)c2c1O | 4.7 | -0.5 | 6.9 | IC50 (Aromatase [2]): 4.97 µM |
| COc1c(O)cc2oc3cc(O)c(CC=C(C)C)c(O)c3c(=O)c2c1CCC(C)(C)O [GARCINONE D] | 10 | 50.7 | 5.2 | Survival (SK-BR-3): 89.4% |
| CC(C)=CCc1c(O)cc2oc3c(CC=C(C)C)c(O)c(O)c(CC=C(C)C)c3c(=O)c2c1O [GARCINONE E] | 23.9 | 32.3 | 25.1 | Survival (SK-BR-3): 52.3% |
| COc1c(O)cc2oc3cc(O)c(CC=C(C)C)c(O)c3c(=O)c2c1CC=C(C)C [MANGOSTIN] | 22.2 | 59.4 | 20.7 | Survival (SK-BR-3): 18.4% |
